In ChEMBL document CHEMBL2157989, “Synthesis and biological evaluation of antibody conjugates of phosphate prodrugs of cytotoxic DNA alkylators for the targeted treatment of cancer” (J Med Chem, 2012):
Values after ≈ are worked out from the molar mass of the structure shown.

Key:
[1] = Prodrug conversion assessed as 1-[S]-(Chloromethyl)-5-hydroxy-3-{{5-[5-(4-methyldithio-3,3- dimethyl butyryl)indol-2-yl-carbonyl amino]indole-2-yl}carbonyl}- 1,2-dihydro-3H-benz[e]indole formation in presence of porcine mucosa alkaline phosphatase at pH 7.4; assay type: physicochemical; details: pig, isolated protein
[2] = Solubility of the compound in 10% DMA and 90% buffer at pH 7 at 1.5 mg sonicated for 45 mins followed by centrifugation for 45 mins by UV/Vis spectroscopy; assay type: physicochemical
In short: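 About 1.5 mg of compound is sonicated for 45 min in pH 7.0 buffer containing 10% or 20% DMA, then centrifuged at 1400g for 45 min. Supernatant concentration is read by UV/vis at 340 nm. ε at pH 7.0 is 41500 M⁻¹ cm⁻¹ for DC1–SR₂ compounds and 34500 M⁻¹ cm⁻¹ for phosphate prodrugs.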

Ramos = assay: Cytotoxicity against human Ramos cells assessed as cell survival after 72 hrs by clonogenic assay; assay type: functional, cell-based
In short: (§1)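 Cells were kept in RPMI 1640 with 10% heat-inactivated FBS at 37 °C and 6% CO₂. They were plated at 1000–5000 cells/well and exposed to 0–3 nM test agent for 72 h. Medium was then replaced and colonies grew for 7–10 days in total after plating. Colonies were fixed and stained with 0.2% crystal violet in 10% formalin/PBS, then counted. Surviving fraction = colonies in treated wells / colonies in control wells; IC₅₀ was taken from this.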

[3] = Cytotoxicity against human NAMALWA cells assessed as cell survival after 72 hrs by clonogenic assay; assay type: functional, cell-based; details: NAMALVA; in short: as §1
[4] = Cytotoxicity against human NAMALWA cells assessed as cell survival after 72 hrs in presence of bovine alkaline phosphatase by clonogenic assay; assay type: functional, cell-based; details: NAMALVA
In short: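 Clonogenic assay: cells in RPMI 1640 with 10% heat-inactivated FBS were plated at 1000–5000 cells/well. Test agent (0–3 nM) was combined with alkaline phosphatase from bovine liver, and cells were exposed for 72 h. Colonies then grew for 7–10 days after plating and were stained with 0.2% crystal violet in 10% formalin/PBS. Surviving fraction is relative to untreated control wells.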

[5] = Prodrug activation assessed as enzyme-mediated compound dephosphorylation in presence of bovine kidney alkaline phosphatase P4653 at pH 7.4 by HPLC; details: cattle, isolated protein
[6] = Prodrug activation assessed as enzyme-mediated compound dephosphorylation in presence of bovine liver alkaline phosphatase P7034 at pH 7.4 by HPLC; details: cattle, isolated protein
[7] = Solubility in water at 1.5 mg sonicated for 45 mins followed by centrifugation for 45 mins by UV/Vis spectroscopy; assay type: physicochemical; details: 0.75 h
In short: (§2)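 Solid compound (~1.5 mg) in the stated solvent was sonicated 45 min, then centrifuged at 1400g for 45 min. The supernatant concentration was read by UV/vis at 340 nm, using ε = 41500 M⁻¹ cm⁻¹ for the free phenols and 34500 M⁻¹ cm⁻¹ for the phosphate prodrugs (pH 7.0 values).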

[8] = Solubility in toluene at 1.5 mg sonicated for 45 mins followed by centrifugation for 45 mins by UV/Vis spectroscopy; assay type: physicochemical; details: 0.75 h; in short: as §2
[9] = Solubility in chloroform at 1.5 mg sonicated for 45 mins followed by centrifugation for 45 mins by UV/Vis spectroscopy; assay type: physicochemical; details: 0.75 h; in short: as §2
[10] = Solubility in ethanol at 1.5 mg sonicated for 45 mins followed by centrifugation for 45 mins by UV/Vis spectroscopy; assay type: physicochemical; details: 0.75 h; in short: as §2
[11] = Solubility in water containing 5% THF at 1.5 mg sonicated for 45 mins followed by centrifugation for 45 mins by UV/Vis spectroscopy; assay type: physicochemical; details: 0.75 h
[12] = Solubility in water containing 5% dioxane at 1.5 mg sonicated for 45 mins followed by centrifugation for 45 mins by UV/Vis spectroscopy; assay type: physicochemical; details: 0.75 h
[13] = Solubility in water containing 5% DMA at 1.5 mg sonicated for 45 mins followed by centrifugation for 45 mins by UV/Vis spectroscopy; assay type: physicochemical; details: 0.75 h
[14] = Solubility in water containing 5% DMF at 1.5 mg sonicated for 45 mins followed by centrifugation for 45 mins by UV/Vis spectroscopy; assay type: physicochemical; details: 0.75 h
[15] = Prodrug activation assessed as enzyme-mediated compound dephosphorylation in presence of wheat germ acid phosphatase Sigma P3627 at pH 7.4 by HPLC; details: isolated protein
[16] = Prodrug conversion assessed as 1 - [ S ] - ( Ch l o r ome t h y l ) - 5 - h y d r o x y - 3 - { { 5 - [ 5 - ( 3 -methyldithiopropionyl)indol-2-yl-carbonyl amino]indole-2-yl}- carbonyl}-1,2-dihydro-3H-benz[e]indole formation in presence of bovine liver alkaline phosphatase at pH 7.4; assay type: physicochemical; details: cattle, isolated protein
[17] = Prodrug conversion assessed as 1-[S]-(Chloromethyl)-5-hydroxy-3-{{5-[5-(4-methyldithio-3,3- dimethyl butyryl)indol-2-yl-carbonyl amino]indole-2-yl}carbonyl}- 1,2-dihydro-3H-benz[e]indole formation in presence of bovine liver alkaline phosphatase at pH 7.4; assay type: physicochemical; details: cattle, isolated protein
[18] = Prodrug conversion assessed as 1-[S]-(Chloromethyl)-5-hydroxy-3-{{5-[5-(4-methyldithio-3,3- dimethyl butyryl)indol-2-yl-carbonyl amino]indole-2-yl}carbonyl}- 1,2-dihydro-3H-benz[e]indole formation in presence of bovine kidney alkaline phosphatase at pH 7.4; assay type: physicochemical; details: cattle, isolated protein
[19] = Prodrug conversion assessed as 1-[S]-(Chloromethyl)-5-hydroxy-3-{{5-[5-(4-methyldithio-3,3- dimethyl butyryl)indol-2-yl-carbonyl amino]indole-2-yl}carbonyl}- 1,2-dihydro-3H-benz[e]indole formation in presence of rabbit intestine alkaline phosphatase at pH 7.4; assay type: physicochemical; details: in vitro
[20] = Prodrug conversion assessed as 1 - [ S ] - ( Ch l o r ome t h y l ) - 5 - h y d r o x y - 3 - { { 5 - [ 5 - ( 3 -methyldithiopropionyl)indol-2-yl-carbonyl amino]indole-2-yl}- carbonyl}-1,2-dihydro-3H-benz[e]indole formation in presence of rabbit intestine alkaline phosphatase at pH 7.4; assay type: physicochemical; details: in vitro
[21] = Prodrug conversion assessed as 1 - [ S ] - ( Ch l o r ome t h y l ) - 5 - h y d r o x y - 3 - { { 5 - [ 5 - ( 3 -methyldithiopropionyl)indol-2-yl-carbonyl amino]indole-2-yl}- carbonyl}-1,2-dihydro-3H-benz[e]indole formation in presence of porcine mucosa alkaline phosphatase at pH 7.4; assay type: physicochemical; details: pig, isolated protein

| Compound | Drug metabolism [1] | solubility at 0.75 h [2] | IC50 (Ramos) | IC50 [3] | IC50 [4] | Drug metabolism [5] | Drug metabolism [6] | solubility [7] | solubility [8] | solubility [9] | solubility [10] | solubility [11] | solubility [12] | solubility [13] | solubility [14] | Drug metabolism [15] | Drug metabolism [16] | further results |
| --- | --- | --- | --- | --- | --- | --- | --- | --- | --- | --- | --- | --- | --- | --- | --- | --- | --- | --- |
| CSSC(C)(C)CCC(=O)Nc1ccc2[nH]c(C(=O)Nc3ccc4[nH]c(C(=O)N5C[C@@H](CCl)c6c5cc(OP(=O)(O)O)c5ccccc65)cc4c3)cc2c1 | Active | 4.6 mM (≈ 3710 µg/mL) | 2 nM | 2.8 nM | 0.025 nM | Active | Active | Insoluble | Insoluble | Insoluble | Insoluble | soluble | soluble | soluble | soluble | Active | Active | Drug metabolism [17]: Active; Drug metabolism [18]: Active; Drug metabolism [19]: Active |
| CSSCCC(=O)Nc1ccc2[nH]c(C(=O)Nc3ccc4[nH]c(C(=O)N5C[C@@H](CCl)c6c5cc(OP(=O)(O)O)c5ccccc65)cc4c3)cc2c1 | Active | 4.7 mM (≈ 3590 µg/mL) | 1.9 nM | 2.9 nM | 0.03 nM | Active | Active | Insoluble | Insoluble | Insoluble | Insoluble | soluble | soluble | soluble | soluble | Active | Active | Drug metabolism [20]: Active; Drug metabolism [21]: Active |
